Screening results (PubChem BioAssay)
OXTR agonist: human OXTR agonists, primary screen, fluorescence, CHO-OTR cells, Fluo-8 calcium | Fluo-8 calcium fluorescence; normalized: DMSO 0%, oxytocin 100% | Oxytocin receptor (Homo sapiens), P30559 | activation, % at 3 µM | 320,000 tested, 0.32% active | AID 2435, 2010;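 active = activation above the mean of all tested compounds plus 3 SD, cutoff set per screening run, cut at about 20% in these data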;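 also: peak over basal fluorescence ratio from a 100 s FLIPR kinetic read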
V1R ag counter: agonists of human V1a receptor, primary screen, counter-screen for OXTR agonist project, fluorescence, CHO-V1R cells | 320,000 tested, 0.25% active | activation, % at 3 µM | Fluo-8 calcium fluorescence, agonist mode; 0% DMSO, 100% 3 nM vasopressin | AID 2797, 2010 | Vasopressin V1a receptor (Homo sapiens), P37288;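 active = activation above the mean activation of all tested compounds plus 3 SD, per screening run, cut at about 20% in these data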;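 also: signal is peak over basal fluorescence ratio across a 100 second FLIPR read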
TRPML3 agonist: human TRPML3 channel agonists, primary screen, cell-based, HEK293 TRPML3-YFP, Fluo-8 calcium fluorescence, 3 µM; Mucolipin-3 (Homo sapiens), Q8TDD5; 100% = the carbachol control signal; activation, % at 3 µM; 220,000 tested, 0.29% active;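 active = activation above its plate's cutoff, the mean activation of the plate's test wells plus 3 SD, cut at about 12% in these data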;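 also: 0% = DMSO only wells and 100% = carbachol wells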
Target sequence (Q8TDD5 whole entry, looked up): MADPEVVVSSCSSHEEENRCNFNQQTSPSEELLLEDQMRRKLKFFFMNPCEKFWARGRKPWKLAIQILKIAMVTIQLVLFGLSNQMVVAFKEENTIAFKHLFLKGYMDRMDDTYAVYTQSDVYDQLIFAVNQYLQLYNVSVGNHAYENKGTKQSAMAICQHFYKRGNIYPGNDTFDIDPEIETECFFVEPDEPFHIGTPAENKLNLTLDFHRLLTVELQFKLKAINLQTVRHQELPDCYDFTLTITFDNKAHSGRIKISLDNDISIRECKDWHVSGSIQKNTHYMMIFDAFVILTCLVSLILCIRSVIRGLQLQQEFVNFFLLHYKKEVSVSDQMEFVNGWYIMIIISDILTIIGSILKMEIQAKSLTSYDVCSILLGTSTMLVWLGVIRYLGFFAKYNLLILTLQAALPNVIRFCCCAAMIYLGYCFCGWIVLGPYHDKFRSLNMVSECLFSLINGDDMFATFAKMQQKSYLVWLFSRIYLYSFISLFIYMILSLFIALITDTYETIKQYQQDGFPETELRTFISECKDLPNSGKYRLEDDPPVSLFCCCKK
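Material: HEK293 cells stably carrying human TRPML3-YFP; compound dosing: single dose, 3 µM final nominal compound, 0.3% DMSO final; incubation: 1-h 37 °C dye load, 5-s basal, 120-s post-compound reads; technique: Fluo-8 intracellular calcium fluorescence, excitation 470-495 nm, emission 515-575 nm; read-out basis: percent activation from peak-to-basal fluorescence ratio, scaled between DMSO and carbachol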
TRPN1 ag: zebrafish TRPN1 channel agonists, primary screen, cell-based, HEK293, calcium fluorescence; transient receptor potential cation channel N1 (TRPN1/NompC), Danio rerio; HEK293 zebrafish TRPN1-YFP, Fluo-8 calcium fluorescence; 100% = response to 87 µM carbachol; activation, % at 3 µM; 220,000 tested, 0.18% active;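 active = activation above its plate's cutoff, the mean activation of test wells on that plate plus 3 SD, cut at about 19% in these data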;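 also: 0% = DMSO alone and 100% = 87 µM carbachol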
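Assay system: Zebrafish TRPN1-YFP in HEK293 cells | Incubation: Dye loading 1 h at 37 °C, then 30 min room temperature | Measured by: Kinetic Fluo-8 fluorescence, ex 470-495, em 515-575 nm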
OXTR potentiate: human OXTR potentiators, primary screen, fluorescence, CHO-OTR cells, Fluo-8 calcium; Oxytocin receptor (Homo sapiens), P30559; Fluo-8 calcium fluorescence, potentiator mode; 0% = oxytocin EC15, 100% = EC100; activation, % at 3 µM; 320,000 tested, 0.061% active; AID 2445, 2010;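 active = activation above that plate's cutoff, the mean activation of tested compounds plus 3 SD, cut at about 6.6% in these data, passing the limit was not always enough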;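 also: 100% uses oxytocin at 75 nM as the full agonist control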
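System: human OTR in CHO cells / Also added: sub-maximal oxytocin, roughly EC15 / Control set: EC15 oxytocin low, 75 nM oxytocin high / Schedule: 6 min compound pre-incubation at room temperature, 100 s kinetic read / Compound: single-point 3.0 µM / Replication: singlicate / Technique: Fluo-8 calcium dye fluorescence / Read-out basis: % activation of max/min ratio relative to oxytocin controls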
OXTR agonist cf: human OXTR agonists, confirmation, fluorescence, CHO-OTR cells, triplicate. shares compounds with OXTR agonist. Fluo-8 calcium fluorescence, agonist. activation, % at 3 µM. 390 tested, 20% active. AID 434963, 2010;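 active = mean activation above about 20% derived from the earlier single-dose screen, limit read from the data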;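 also: peak over minimum fluorescence ratio per well during a 100 second FLIPR read; 0% = DMSO alone and 100% = oxytocin high control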
V1R ag counter 3x: V1a receptor agonists, calcium signal, counter-screen for OXTR agonist project, triplicate, fluorescence, CHO-V1R cells; shares compounds with OXTR agonist; Fluo-8 calcium fluorescence; activation, % at 3 µM; 390 tested, 10% active; AID 434991, 2010;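 active = mean activation over triplicate exceeds the hit threshold set in the earlier primary screen, cut at about 20% in these data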;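 also: peak over basal fluorescence ratio within a 100 second read; 0% = DMSO alone and 100% = 3 nM vasopressin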
OXTR pot cf: human OXTR potentiators, confirmation, fluorescence, CHO-OTR cells, triplicate; shares compounds with OXTR potentiate; Fluo-8 calcium fluorescence, potentiation; scaled from low-dose to maximal oxytocin; activation, % at 3 µM; AID 434985, 2010; 180 tested, under 10 active;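 active = mean percent activation over triplicates above a cutoff set from solvent-only control plates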;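 also: compounds tested in the presence of an EC15 dose of oxytocin; 0% = EC15 oxytocin with DMSO and 100% = EC100 oxytocin with DMSO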
An asterisk follows results filed as active; . = no result shown. Hits are enriched below; roughly 0.55% of the tested compounds scored in any of these assays.

SMILES | OXTR agonist | V1R ag counter | TRPML3 agonist | TRPN1 ag | OXTR potentiate | OXTR agonist cf | V1R ag counter 3x | others
N#C/C(=C(/O)c1ccc(Cl)c([N+](=O)[O-])c1)c1nc2ccccc2[nH]1 | 26* | 8 | 3 | 10 | -6 | 4 | 6
Cc1ccc(-c2cc(NC(=O)c3ccccc3)on2)cc1 | 20* | 10 | . | . | -18 | 7 | 5
CCOC(=O)c1ccc(S(=O)(=O)N2CCNCC2)cc1 | 1 | 6 | 1 | -1 | 13* | . | . | OXTR pot cf=-4
COc1ccc([C@H]2CC(=O)C=C(c3ccc(Cl)c(C(F)(F)F)c3)C2)cc1 | 1 | 2 | . | . | -5 | . | .
Cc1oc(-c2ccccc2Cl)nc1CN(C)C(C)c1ccon1 (configuration not stated) | -2 | -1 | -1 | -1 | 1 | . | .
CCOP(=O)(OCC)C1NC(=O)N(c2ccccc2)C1=O (configuration not stated) | 2 | 2 | . | . | -7 | . | .
COc1cc(/C=C2/S/C(=N/S(=O)(=O)Cc3ccccc3)NC2=O)c([N+](=O)[O-])cc1OC | 2 | 1 | 2 | 5 | 13* | . | . | OXTR pot cf=-4
Cc1ccc2c(CC(=O)NCCc3ccc(S(N)(=O)=O)cc3)coc2c1 | 0 | -1 | 0 | 2 | 9.3* | . | . | OXTR pot cf=-3
Cc1cc(C)n(-c2nc(Nc3ccccc3)nc(-n3nc(C)cc3C)n2)n1 | 0 | 0 | 1 | 1 | -7 | . | .
CCCN1C(=O)S/C(=C/c2ccc(N3CCOCC3)o2)C1=O | 20* | 7 | 4 | 10 | -4 | 31* | 55*
COc1ccc(N2CCN(C(=O)C3CCN(S(=O)(=O)c4ccc5c(c4)oc(=O)n5C)CC3)CC2)cc1 | 2 | 1 | . | . | 13* | . | . | OXTR pot cf=-5
CCC(C)N1C(=O)/C(=C/c2c(NCCCOC(C)C)nc3c(C)cccn3c2=O)SC1=S (configuration not stated) | 21* | 18 | 2 | 2 | -7 | 37* | 85*
Cc1onc(-c2ccccc2)c1C(=O)Nc1nnc(C(C)C)s1 | -1 | 0 | . | . | -1 | . | .
COC(=O)c1cccc(NC(=O)NC(=O)c2ccc(Cl)cc2)c1 | 0 | 0 | 0 | 2 | -12 | . | .
O=C(COC(=O)COc1ccccc1F)Nc1ccc2c(c1)OCO2 | 0 | 0 | . | . | -4 | . | .
Cc1cc(C(=O)OCC(=O)Nc2ccccc2Br)c(C)o1 | -1 | -1 | . | . | 9 | . | .
CC(C)(C)N(Cc1ccccc1)C(=O)COC(=O)C1CCN(c2ccc(C(F)(F)F)cn2)CC1 | 1 | 1 | . | . | -6 | . | .
CCc1ccc(NC(=O)Cc2ccc(NC3=NC4CS(=O)(=O)CC4S3)cc2)cc1 (configuration not stated) | 0 | 0 | . | . | 8.3* | . | . | OXTR pot cf=-4
COc1ccc(C(OCC(O)CNCCc2ccc(S(N)(=O)=O)cc2)c2ccc(OC)cc2)cc1 (configuration not stated) | 2 | 0 | . | . | -12 | . | .
CN(C)C(=O)C1Cc2ccccc2CN1S(=O)(=O)c1cccs1 (configuration not stated) | 0 | 1 | 0 | -1 | 3 | . | .
CCOC(=O)c1sc(NC(=O)Nc2ccc(Cl)cc2)cc1C | 20* | 14 | 4 | 18 | -23 | 11 | 11
CS(=O)(=O)N1CCCC(c2nc(-c3ccc(S(=O)(=O)NCc4ccccc4)cc3)no2)C1 (configuration not stated) | 20* | 13 | 4 | 13 | -9 | 12 | 11
Cc1ccc(NC(=O)CCS(=O)(=O)c2ccccc2)cc1S(=O)(=O)N1CCOCC1 | 2 | 1 | 1 | 0 | 11* | . | . | OXTR pot cf=-1
O=C(N/N=C/c1cn(-c2ccccc2)nc1-c1ccccc1)c1ccco1 | -1 | -1 | -1 | 1 | 9.9* | . | . | OXTR pot cf=-2
COc1ccc(CCn2c(-c3ccccc3)nc3c(c(=O)c4ccccc4n3C)c2=O)cc1 | 0 | 0 | 1 | 0 | 2 | . | .
SMILES | OXTR agonist | V1R ag counter | TRPML3 agonist | TRPN1 ag | OXTR potentiate | OXTR agonist cf | V1R ag counter 3x | others
CCc1ccc(Nc2n[n+](-c3ccccc3)c(-c3ccc(N(CC)CC)cc3)s2)cc1 | 40* | 17 | . | . | -18 | 71* | 101*
CC(C)c1nc2c(c(=O)c3ccccc3n2C)c(=O)n1CCc1ccccc1 | 28* | 18 | 9 | 21* | -14 | 15 | 13
CCN1c2ccccc2S(=O)(=O)c2ccccc21 | 0 | 1 | . | . | -14 | . | .
O=C1N/C(=C/c2ccc(N3CCCC3)cc2)C(=O)N1c1ccccc1 | 2 | 4 | 0 | 0 | -3 | . | .
COc1ccc(NC(=O)/C(Cl)=C(/Cl)S(=O)Cc2ccccc2)cn1 (configuration not stated) | -1 | 1 | 1 | 1 | 20* | . | . | OXTR pot cf=5
CCOc1ccc(S(=O)(=O)Nc2ccc(C(=O)N3CCCC3)cc2)cc1 | 4 | 3 | . | . | -9 | . | .
CC(C)=NOC(=O)c1c(C)noc1-c1snnc1C | 0 | 1 | 1 | 1 | 0 | . | .
COc1ccccc1/C(C)=N/NC(=S)NCc1ccccc1 | 0 | -1 | 0 | -1 | -8 | . | .
COc1cc(C(=O)NC(=S)NNC(=O)c2cnccn2)cc(OC)c1OC | 0 | -1 | 0 | 0 | -1 | . | .
Cc1onc(-c2ccccc2)c1C(=O)Nc1ncc([N+](=O)[O-])s1 | 21* | 10 | . | . | -14 | 16 | 12
Oc1ccc(C[C@@H]2CNCCN2CCC23CC4CC(CC(C4)C2)C3)cc1 | 20* | 8 | . | . | -16 | 9 | 3
COc1ccc(OC(C)C(=O)Nc2ccc([N+](=O)[O-])cc2)cc1 (configuration not stated) | 3 | 6 | -1 | 2 | -15 | . | .
CC1(c2ccc(OC(F)F)cc2)NC(=O)N(CC(=O)Nc2ccc(Cl)cc2F)C1=O (configuration not stated) | 34* | 19 | . | . | -16 | 24* | 22*
CN1/C(=C/C=C(C#N)C#N)C(C)(C)c2ccccc21 | -3 | -1 | 1 | 1 | -5 | . | .
O=C(CNc1ccc(Br)cc1)NNC1=NCCC1 | -1 | 0 | 1 | 0 | -7 | . | .
